A short description of data set [1]: Displacement of [125I]angiotensin 2 from AT1 receptor in rat liver membrane after 2 hrs by gamma counting. It counts as cell membranes. In a few lines: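 Rat liver membranes (5 mg original tissue) were incubated with 0.03 nM [125I]Ang II and varied test-compound concentrations. Incubation was 2 h at 25 °C. Bound and free label were separated by filtration on PEI-soaked GF/B filters and bound label was gamma counted. Nonspecific binding was taken with 1 µM Ang II.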
In general terms: Loss of bound radioactivity is the signal in a displacement assay; it reports binding, not function.

A further data set deals with CYP3A4 (Homo sapiens, UniProt P08684). In words: Inhibition of human recombinant CYP3A4 at 10 uM by spectrofluorimetry. It counts as ADME. The method in brief: (§1)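 Compounds were tested at 10 µM in duplicate in a spectrofluorometric assay, with 0.25% final methanol and 0.25% final acetonitrile. Fluorescence at t = 0 was subtracted from fluorescence after incubation. Signal was compared with solvent-vehicle controls, and percent of control activity was reported as percent inhibition.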
Chain of CYP3A4 (P08684 whole entry): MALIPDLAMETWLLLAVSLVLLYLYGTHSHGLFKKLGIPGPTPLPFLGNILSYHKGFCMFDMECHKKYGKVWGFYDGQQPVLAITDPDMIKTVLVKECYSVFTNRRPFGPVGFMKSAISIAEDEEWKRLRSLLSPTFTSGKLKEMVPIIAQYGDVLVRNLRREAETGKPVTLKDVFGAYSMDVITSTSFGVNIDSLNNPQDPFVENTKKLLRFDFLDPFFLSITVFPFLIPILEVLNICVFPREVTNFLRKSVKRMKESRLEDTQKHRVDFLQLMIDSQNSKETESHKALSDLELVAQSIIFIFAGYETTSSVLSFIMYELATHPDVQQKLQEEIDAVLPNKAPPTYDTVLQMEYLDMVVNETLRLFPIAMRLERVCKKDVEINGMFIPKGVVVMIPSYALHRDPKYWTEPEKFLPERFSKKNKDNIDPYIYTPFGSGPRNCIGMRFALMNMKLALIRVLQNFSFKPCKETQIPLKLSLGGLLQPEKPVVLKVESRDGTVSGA

A further data set has as its target CYP2C9 (Homo sapiens, UniProt P11712). In words: Inhibition of human recombinant CYP2C9 at 10 uM by spectrofluorimetry. It counts as ADME. The method in brief: as §1
In data set [2] the target is T1, Angiotensin type II receptor (Sus scrofa, UniProt Q2XUH7).
T1 sequence (Q2XUH7 whole entry): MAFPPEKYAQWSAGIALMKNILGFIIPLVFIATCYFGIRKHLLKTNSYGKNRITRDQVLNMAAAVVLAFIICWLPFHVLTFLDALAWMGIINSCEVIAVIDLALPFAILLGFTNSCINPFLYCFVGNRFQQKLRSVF
The data set can be described thus: Displacement of [125I]angiotensin 2 from AT2 receptor in pig uterus membrane after 1.5 hrs by gamma counting. It is filed as cell membranes.

Another data set has as its target CYP2C19 (Homo sapiens, UniProt P33261). In words: Inhibition of human recombinant CYP2C19 at 10 uM by spectrofluorimetry. It counts as ADME. In a few lines: as §1
The next data set deals with CYP3A5 (Homo sapiens, UniProt P20815). The data set can be described thus: Inhibition of human recombinant CYP3A5 at 10 uM by spectrofluorimetry. It is filed as ADME. In a few lines:
as §1

Another data set addresses T2, CYP2B6 (Homo sapiens, UniProt P20813).
T2 sequence (P20813 whole entry): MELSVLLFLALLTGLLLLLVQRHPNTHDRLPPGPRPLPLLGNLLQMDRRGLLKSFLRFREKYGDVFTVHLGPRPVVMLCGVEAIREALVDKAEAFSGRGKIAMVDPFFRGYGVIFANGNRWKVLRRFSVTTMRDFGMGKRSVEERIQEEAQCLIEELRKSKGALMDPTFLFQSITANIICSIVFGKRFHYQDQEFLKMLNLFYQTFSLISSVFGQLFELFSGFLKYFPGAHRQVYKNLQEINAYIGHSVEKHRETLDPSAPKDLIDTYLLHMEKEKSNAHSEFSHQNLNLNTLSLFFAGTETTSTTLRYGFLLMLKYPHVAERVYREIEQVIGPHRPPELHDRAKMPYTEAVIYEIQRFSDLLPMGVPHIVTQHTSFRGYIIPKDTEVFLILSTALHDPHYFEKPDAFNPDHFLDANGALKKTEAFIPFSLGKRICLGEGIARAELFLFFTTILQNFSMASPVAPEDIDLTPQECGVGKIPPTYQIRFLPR
The data set can be described thus: Inhibition of human recombinant CYP2B6 at 10 uM by spectrofluorimetry. It counts as ADME. In a few lines: as §1

The nature of data set [3]: Displacement of [125I]angiotensin 2 from rat AT1 receptor expressed in african green monkey COS7 cells after 24 hrs. Conditions: cos-7. It is filed as cell-based.
For data set [4], the system named is NG108-15. The data set can be described thus: Cytotoxicity against rat/mouse hybrid NG108-15 cells at 1 uM. As to conditions: ng108-15, 1 µM. It is filed as cell-based. In a few lines: (§2)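 NG108-15 cells were cultured for three days with test compound at 1 pM to 1 µM. Cell death was then judged by phase-contrast microscopy.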
Data set [5] relates to NG108-15. In words: Cytotoxicity against rat/mouse hybrid NG108-15 cells up to 1 uM. It is filed as cell-based. The method in brief:
as §2

Data set [6] relates to NG108-15. In words: Agonist activity at AT2 receptor in rat/mouse hybrid NG108-15 cells assessed as induction of neurite growth at 0.1 nM after 3 days by phase contrast microscopy. It counts as functional, cell-based. In a few lines: (§3)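 NG108-15 cells (passage 7–30) were grown in DMEM with 10% FBS, HAT and gentamycin at 37 °C in 7% CO2. Cells were stimulated once daily for three days, starting 24 h after plating. When used, PD123,319 (1 µM) was added 30 min before agonist. After 3 days, cells were scored from phase-contrast micrographs: positive meant at least one neurite longer than the cell body, expressed as % of total cells. At least 140 cells were counted in three independent experiments.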

For another data set, the target named is CYP2E1 (Homo sapiens, UniProt P05181). The data set can be described thus: Inhibition of human recombinant CYP2E1 at 10 uM by spectrofluorimetry. It counts as ADME. The method in brief:
as §1

Data set [7] deals with NG108-15. In words: Agonist activity at AT2 receptor in rat/mouse hybrid NG108-15 cells assessed as induction of neurite growth at 0.1 nM after 3 days by phase contrast microscopy in presence of 1 uM AT2 receptor antagonist PD-123319. It counts as functional, cell-based. The method in brief: as §3
For data set [8], the system named is NG108-15. In words: Agonist activity at AT2 receptor in rat/mouse hybrid NG108-15 cells assessed as induction of neurite growth at 100 nM after 3 days by phase contrast microscopy. It is filed as functional, cell-based. As to conditions: 0.1 nM, in the assay text read “at 0.1 nM” for “at 100 nM”. The method in brief:
as §3

This note sets out measurements from ChEMBL document CHEMBL1165972, “Selective angiotensin II AT(2) receptor agonists with reduced CYP 450 inhibition” (Bioorg Med Chem, 2010).

The term Ki denotes a dissociation constant, usually derived from enzyme kinetics or from competition with a known ligand. As usually defined, the inhibition is the change of the read-out against control, counted positive when it falls. As usually defined, the IC50 is the point on the concentration scale where inhibition reaches its midpoint.

Calls of active or inactive are those of the source. The calls are words filed in the database; no cut-off is given here.

Chain of CYP2C19 (P33261 whole entry): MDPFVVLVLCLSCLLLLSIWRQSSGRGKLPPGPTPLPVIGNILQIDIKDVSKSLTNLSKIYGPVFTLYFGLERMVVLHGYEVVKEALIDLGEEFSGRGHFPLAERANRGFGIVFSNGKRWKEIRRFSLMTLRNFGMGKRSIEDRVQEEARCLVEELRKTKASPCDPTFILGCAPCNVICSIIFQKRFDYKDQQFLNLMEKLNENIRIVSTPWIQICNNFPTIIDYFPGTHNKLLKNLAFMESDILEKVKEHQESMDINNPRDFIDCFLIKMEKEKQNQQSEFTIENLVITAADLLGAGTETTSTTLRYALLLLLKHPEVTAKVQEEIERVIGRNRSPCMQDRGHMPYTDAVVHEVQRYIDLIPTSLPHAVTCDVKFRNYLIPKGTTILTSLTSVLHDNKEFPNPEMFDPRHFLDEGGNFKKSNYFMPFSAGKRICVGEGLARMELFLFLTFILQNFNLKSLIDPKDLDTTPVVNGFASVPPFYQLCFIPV
Chain of CYP2C9 (P11712 whole entry): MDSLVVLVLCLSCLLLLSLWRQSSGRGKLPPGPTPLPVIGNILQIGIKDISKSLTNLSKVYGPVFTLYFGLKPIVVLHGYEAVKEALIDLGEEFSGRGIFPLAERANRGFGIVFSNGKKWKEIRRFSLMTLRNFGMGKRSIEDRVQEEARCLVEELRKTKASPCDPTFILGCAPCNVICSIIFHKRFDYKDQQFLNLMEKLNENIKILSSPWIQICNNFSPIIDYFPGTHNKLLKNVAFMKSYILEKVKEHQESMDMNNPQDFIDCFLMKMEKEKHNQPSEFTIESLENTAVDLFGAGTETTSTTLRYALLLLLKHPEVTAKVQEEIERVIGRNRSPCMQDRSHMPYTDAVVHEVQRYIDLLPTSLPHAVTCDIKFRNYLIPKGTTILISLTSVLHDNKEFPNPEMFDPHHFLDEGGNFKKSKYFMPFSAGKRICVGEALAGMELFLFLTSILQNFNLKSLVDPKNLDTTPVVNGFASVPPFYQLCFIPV
Chain of CYP3A5 (P20815 whole entry): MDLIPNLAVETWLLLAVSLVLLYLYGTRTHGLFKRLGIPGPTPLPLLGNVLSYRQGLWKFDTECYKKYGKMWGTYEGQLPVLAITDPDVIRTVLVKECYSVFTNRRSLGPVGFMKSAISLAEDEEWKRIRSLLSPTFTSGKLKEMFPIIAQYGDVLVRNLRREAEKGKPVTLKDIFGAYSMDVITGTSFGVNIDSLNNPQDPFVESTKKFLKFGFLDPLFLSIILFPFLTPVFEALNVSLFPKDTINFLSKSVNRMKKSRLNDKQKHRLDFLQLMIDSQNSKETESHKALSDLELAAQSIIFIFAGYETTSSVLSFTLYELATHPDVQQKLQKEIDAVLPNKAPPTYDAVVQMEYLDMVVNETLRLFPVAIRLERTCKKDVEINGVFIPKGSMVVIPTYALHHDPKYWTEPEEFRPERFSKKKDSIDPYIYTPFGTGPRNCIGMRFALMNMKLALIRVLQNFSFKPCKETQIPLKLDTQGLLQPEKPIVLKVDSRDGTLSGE
Chain of CYP2E1 (P05181 whole entry): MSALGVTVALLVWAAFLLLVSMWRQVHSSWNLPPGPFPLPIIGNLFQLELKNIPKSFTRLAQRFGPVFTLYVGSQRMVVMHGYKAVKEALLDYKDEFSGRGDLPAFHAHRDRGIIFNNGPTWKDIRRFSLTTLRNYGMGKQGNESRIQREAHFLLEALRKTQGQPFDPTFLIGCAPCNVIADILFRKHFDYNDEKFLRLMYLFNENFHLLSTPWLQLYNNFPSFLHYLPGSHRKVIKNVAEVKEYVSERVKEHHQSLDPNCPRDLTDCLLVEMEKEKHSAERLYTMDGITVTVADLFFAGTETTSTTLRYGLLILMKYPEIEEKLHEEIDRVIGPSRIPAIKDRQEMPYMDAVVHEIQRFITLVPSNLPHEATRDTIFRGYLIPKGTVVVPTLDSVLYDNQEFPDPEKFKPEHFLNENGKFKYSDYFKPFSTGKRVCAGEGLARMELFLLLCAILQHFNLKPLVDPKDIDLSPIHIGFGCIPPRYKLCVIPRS

`CCCCOC(=O)NS(=O)(=O)c1sc(CC(C)C)cc1-c1ccc(Cc2nccs2)cc1`: the inhibition constant (Ki) was more than 10000 nM in data set [1] and 3.2 nM in data set [2]. The inhibition at 10 µM turned out to be 70% on CYP3A4 and 86% at CYP2C9.
For `CCCCOC(=O)NS(=O)(=O)c1sc(CC(C)C)cc1-c1ccc(CN2CCC(=O)CC2)cc1`, the inhibition constant (Ki) in data set [1] was more than 10000 nM; in data set [2] it was 16.1 nM. Also, the inhibition at 10 µM turned out to be 51% on CYP3A4 and 71% at CYP2C9.
On to `CCCCOC(=O)NS(=O)(=O)c1sc(CC(C)C)cc1-c1ccc(Cn2ccc(C(F)(F)F)n2)cc1`, for which the Ki in data set [1] is more than 10000 nM; in [2], 9.5 nM. The inhibition at 10 µM at CYP3A4 worked out at 33%; at CYP2C9 it was 56%.
`CCCCOC(=O)NS(=O)(=O)c1sc(CC(C)C)cc1-c1ccc(Cc2ncco2)cc1`: the inhibitory constant (Ki) was more than 10000 nM in data set [1] and 3.9 nM in [2]. Further, the figures for the inhibition at 10 µM at CYP3A4 and at CYP2C9 were 57% and 83%, respectively.
With `CCCCOC(=O)NS(=O)(=O)c1sc(CC(C)C)cc1-c1ccc(CN2CCN(C)C2=O)cc1`, the Ki is more than 10000 nM in data set [1] and 16.5 nM in data set [2]. Besides, the inhibition at 10 µM at CYP3A4 turned out to be 20%; on CYP2C9 it was 24%.
Turning to `CCCCOC(=O)NS(=O)(=O)c1sc(CC(C)C)cc1-c1ccc(Cn2cnccc2=O)cc1`, the inhibitory constant (Ki) in [1] was more than 10000 nM; in data set [2], 108 nM.
With `CCCCOC(=O)NS(=O)(=O)c1sc(CC(C)C)cc1-c1ccc(C(=O)c2nccs2)cc1`, the Ki in data set [1] is more than 10000 nM; in [2], 18.6 nM. Also, the inhibition at 10 µM on CYP3A4 was 16%; at CYP2C9, 92%.
Take `CCCCOC(=O)NS(=O)(=O)c1sc(CC(C)C)cc1-c1ccc(Cc2nnc(C(F)(F)F)o2)cc1`: the Ki in data set [1] is more than 10000 nM; in [2] it was 328 nM.
For the molecule `CCCCOC(=O)NS(=O)(=O)c1sc(CC(C)C)cc1-c1ccc(Cn2cnnn2)cc1`, the inhibition constant (Ki) in [1] is more than 10000 nM; in data set [2], 49 nM.
In the case of `CCCCOC(=O)NS(=O)(=O)c1sc(CC(C)C)cc1-c1ccc(CN2C(=O)CCC2=O)cc1`, the inhibition constant Ki in data set [1] and in data set [2] was more than 10000 nM in each case.
For the molecule `CCCCOC(=O)NS(=O)(=O)c1sc(CC(C)C)cc1-c1ccc(CN2CCOCC2)cc1`, the Ki in data set [1] was more than 10000 nM; in [2], 280 nM.
The like results for `CCCCOC(=O)NS(=O)(=O)c1sc(CC(C)C)cc1-c1ccc(CN2CCSC2)cc1` were, in that order, more than 10000 nM and 280 nM.
On to `CCCCOC(=O)NS(=O)(=O)c1sc(CC(C)C)cc1-c1ccc(Cn2ncnn2)cc1`, for which the Ki in [1] was more than 10000 nM; in data set [2], 16 nM.
In [1], `Cc1cc(Cn2cnc3c2C[C@@H](C(=O)O)N(C(=O)C(c2ccccc2)c2ccccc2)C3)ccc1N(C)C` gave an inhibition constant Ki of more than 10000 nM.
Take `CCCCOC(=O)NS(=O)(=O)c1sc(CC(C)C)cc1-c1ccc(C(=O)c2cccs2)cc1`: the figures for the Ki in data set [1] and in data set [2] were more than 10000 nM and 18.8 nM, respectively.
`CCCCc1nc(Cl)c(CO)n1Cc1ccc(-c2ccccc2-c2nnn[nH]2)cc1` [LOSARTAN] yielded an inhibition constant (Ki) in data set [1] of 12.1 nM.
On to `CCCCOC(=O)NS(=O)(=O)c1sc(CC(C)C)cc1-c1ccc(CN2C(=O)CN(C)C2=O)cc1`, for which the inhibition constant Ki in data set [1] was more than 10000 nM; in [2], 68.6 nM. In addition, the inhibition at 10 µM on CYP3A4 amounted to 25%; on CYP2C9 it was 40%.
Regarding `CCCCOC(=O)NS(=O)(=O)c1sc(CC(C)C)cc1-c1ccc(C(=O)c2nccn2C)cc1`, the inhibition at 10 µM came out at 6% at CYP2C19, 14% at CYP3A4, 38% on CYP2C9 and 17% on CYP3A5. Further, the inhibition constant Ki in [1] was more than 10000 nM; in data set [2] it was 2.9 nM.
Regarding `CCCCOC(=O)NS(=O)(=O)c1sc(CC(C)C)cc1-c1ccc(Cn2cnc(C)c2)cc1`, the Ki is more than 10000 nM in data set [1] and 17.6 nM in data set [2]. Moreover, the inhibition at 10 µM worked out at 44% at CYP3A4 and 37% at CYP2C9.
As for `CCCCOC(=O)NS(=O)(=O)c1sc(CC(C)C)cc1-c1ccc(Cn2cccn2)cc1`, the inhibition at 10 µM on CYP2B6 came out at 29%; on CYP2C19 it was 12%; at CYP3A4 it was 16%; on CYP2C9, 23%; on CYP3A5, 20%. In addition, the inhibition constant (Ki) in [1] was more than 10000 nM; in [2], 2.3 nM.
For the molecule `CCCCOC(=O)NS(=O)(=O)c1sc(CC(C)C)cc1-c1ccc(C(=O)c2ccnn2C)cc1`, the results for the Ki in data set [1] and in data set [2] were more than 10000 nM and 3.4 nM, respectively.
Regarding `CCCCOC(=O)NS(=O)(=O)c1sc(CC(C)C)cc1-c1ccc(Cn2cnc(C(F)(F)F)c2)cc1`, the Ki was more than 10000 nM in data set [1] and 7.3 nM in data set [2]. The inhibition at 10 µM at CYP3A4 was found to be 71%; on CYP2C9 it was 31%.
With `CCCCOC(=O)NS(=O)(=O)c1sc(CC(C)C)cc1-c1ccc(C(=O)c2ncco2)cc1`, the Ki in data set [1] was more than 10000 nM; in data set [2], 13.8 nM. Besides, the inhibition at 10 µM at CYP3A4 worked out at 36%; on CYP2C9 it was 75%.
Take `CCCCOC(=O)NS(=O)(=O)c1sc(CC(C)C)cc1-c1ccc(CN2C(=O)N(C)C(C)(C)C2=O)cc1`: the Ki in [1] was more than 10000 nM; in [2] it was 3.6 nM. Besides, the figures for the inhibition at 10 µM at CYP3A4 and on CYP2C9 were 20% and 38%, respectively.
`CCCCOC(=O)NS(=O)(=O)c1sc(CC(C)C)cc1-c1ccc(Cc2ccsc2)cc1`: the figures for the inhibition constant (Ki) in data set [1] and in data set [2] were more than 10000 nM and 175 nM, respectively.
In turn, `CCCCOC(=O)NS(=O)(=O)c1sc(CC(C)C)cc1-c1ccc(Cn2c(CC)nc3c(C)cc(C)nc32)cc1` came in with an IC50 in data set [3] of 1.1 nM.
In the case of `CCCCOC(=O)NS(=O)(=O)c1sc(CC(C)C)cc1-c1ccc(CN2CCCC2=O)cc1`, the Activity entry in the data set with NG108-15 [4] was “Toxic”; with NG108-15 [5], “Non-toxic”. Further, the inhibition at 10 µM at CYP2B6 was found to be 33%; on CYP2C19 it was 25%; at CYP2E1, 5%; at CYP3A4, 28%; on CYP2C9, 24%; at CYP3A5 it was 25%. In addition, the outcome with NG108-15 [6] and with NG108-15 [8] was Active. The inhibition constant Ki in data set [1] was more than 10000 nM; in data set [2], 3.5 nM. In the data set with NG108-15 [7], the outcome was inactive.
